Results published in ChEMBL document CHEMBL1124606, “Benzo- and pyrido-1,4-oxazepin-5-ones and -thiones: synthesis and structure-activity relationships of a new series of H1 antihistamines” (1989).

What was measured:
Cavia porcellus [1] = test: Histamine induced lethality, at 60-min pretreatment time when 30 mg/kg compound was administered perorally in guinea pigs; assay type: functional; settings: route oral
Cavia porcellus [2] = test: Histamine induced lethality, at 30-min pretreatment time when 30 mg/kg compound was administered intra peritoneally in guinea pigs; assay type: functional
[3] = target: Histamine H1 receptor (Cavia porcellus) (UniProt P31389); test: Histamine induced lethality, at 30-min pretreatment time of 3 mg/kg i.p. in guinea pigs.; assay type: functional, organism-based; set-up: dose 3 mg/kg; settings: at 3 mg/kg
Sequence of Histamine H1 receptor (Cavia porcellus) (P31389 whole entry): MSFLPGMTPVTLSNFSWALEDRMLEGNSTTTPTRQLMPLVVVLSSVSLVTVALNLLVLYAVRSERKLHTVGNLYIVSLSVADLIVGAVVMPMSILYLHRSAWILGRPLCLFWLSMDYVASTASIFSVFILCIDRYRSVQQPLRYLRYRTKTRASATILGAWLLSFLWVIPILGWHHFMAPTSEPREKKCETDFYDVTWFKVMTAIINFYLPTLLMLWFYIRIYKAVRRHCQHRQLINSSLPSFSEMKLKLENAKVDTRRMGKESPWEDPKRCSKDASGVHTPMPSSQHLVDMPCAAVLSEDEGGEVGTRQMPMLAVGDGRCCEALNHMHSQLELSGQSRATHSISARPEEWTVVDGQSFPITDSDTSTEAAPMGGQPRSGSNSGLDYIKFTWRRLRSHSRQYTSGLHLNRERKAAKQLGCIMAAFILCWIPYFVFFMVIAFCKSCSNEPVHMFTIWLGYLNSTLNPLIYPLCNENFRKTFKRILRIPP

Cavia porcellus [4] = test: Histamine induced lethality, at 60-min pretreatment time when 3 mg/kg compound was administered perorally in guinea pigs; assay type: functional; settings: route oral
Cavia porcellus [5] = test: Histamine induced lethality, at 60-min pretreatment time when 1 mg/kg compound was administered perorally in guinea pigs; assay type: functional; settings: route oral
Felis catus = test: The compound dose required to elicit marked cortical slowing and spindling, when administarted intra venously in cats; assay type: functional
In short: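 Cats given test compound iv (0.001-20 mg/kg), with spontaneous EEG inspected after each dose for cortical slowing, synchrony and spindle-type activity. The sedative dose was the one producing marked slowing and spindling (synchrony). Values are mean ± SD over the number of experiments per compound.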

Cavia porcellus [6] = test: Histamine induced lethality, at 60-min pretreatment time when 0.3 mg/kg compound was administered perorally in guinea pigs; assay type: functional; settings: route oral
[7] = target: Histamine H1 receptor (Cavia porcellus) (UniProt P31389); test: Histamine induced lethality, at 60-min pretreatment time of 0.1 mg/kg p.o. in guinea pigs.; assay type: functional, organism-based; set-up: dose 0.1 mg/kg; settings: at 0.1 mg/kg
Cavia porcellus [8] = species on record: Cavia porcellus; test: Effective dose that protects guinea pigs against histamine induced lethality, at 1 hour pretreatment time; assay type: functional
In short: (§1)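 Survival at 24 h after challenge was scored as protection. Groups of 5–10 animals per treatment; ED50 was calculated by the Litchfield–Wilcoxon method or by computer probit analysis.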

Cavia porcellus [9] = species on record: Cavia porcellus; test: Effective dose that protects guinea pigs against histamine induced lethality at 6 hours pretreatment time; assay type: functional; in short: as §1

SMILES: CN1CC(CCN)Oc2ncccc2C1=S (stereo not drawn)
- survival at 30 mg/kg (Cavia porcellus [1]): 0%

SMILES: CCCCN(CCCC)CCC1CN(C)C(=S)c2cccnc2O1 (stereo not drawn)
- survival at 30 mg/kg (Cavia porcellus [2]): 100%
- Survival [3]: 33%

SMILES: CCN1CC(CCN(C)C)Oc2ncccc2C1=S (stereo not drawn)
- survival at 3 mg/kg (Cavia porcellus [4]): 100%
- survival at 1 mg/kg (Cavia porcellus [5]): 33%

SMILES: CN1CC(CC[N+](C)(C)C)Oc2ncccc2C1=S (stereo not drawn)
- survival at 30 mg/kg (Cavia porcellus [2]): 100%
- Survival [3]: 0%

SMILES: CCN(C)CCC1CN(C)C(=S)c2cccnc2O1 (stereo not drawn)
- survival at 3 mg/kg (Cavia porcellus [4]): 60%
- survival at 1 mg/kg (Cavia porcellus [5]): 0%
- survival at 30 mg/kg (Cavia porcellus [1]): 100%

SMILES: CN1CC(CCN2CCCC2)Oc2ncccc2C1=S (stereo not drawn)
- survival at 3 mg/kg (Cavia porcellus [4]): 80%
- survival at 30 mg/kg (Cavia porcellus [1]): 67%

SMILES: CCN(CC)CCC1CN(C)C(=S)c2cccnc2O1 (stereo not drawn)
- survival at 3 mg/kg (Cavia porcellus [4]): 67%
- survival at 1 mg/kg (Cavia porcellus [5]): 33%

SMILES: CN(C)CCC1CN(C)C(=S)c2cc(Cl)ccc2O1 (stereo not drawn)
- survival at 3 mg/kg (Cavia porcellus [4]): 100%
- Dose (Felis catus): 10 mg/kg
- survival at 1 mg/kg (Cavia porcellus [5]): 33%

SMILES: CN1CC(CCN2CCCC2)Oc2ncc(Cl)cc2C1=S (stereo not drawn)
- survival at 0.3 mg/kg (Cavia porcellus [6]): 100%
- Survival [7]: 40%
- ED50 (Cavia porcellus [8]): 0.12 mg/kg

SMILES: COc1ccc2c(c1)C(=S)N(C)CC(CCN(C)C)O2 (stereo not drawn)
- survival at 3 mg/kg (Cavia porcellus [4]): 0%
- survival at 30 mg/kg (Cavia porcellus [1]): 100%

SMILES: COc1ccc(CCN(C)CCC2CN(C)C(=S)c3cccnc3O2)cc1 (stereo not drawn)
- survival at 3 mg/kg (Cavia porcellus [4]): 33%
- survival at 30 mg/kg (Cavia porcellus [1]): 100%

SMILES: CNCCC1CN(C)C(=S)c2cc(Cl)cnc2O1 (stereo not drawn)
- survival at 3 mg/kg (Cavia porcellus [4]): 100%
- survival at 0.3 mg/kg (Cavia porcellus [6]): 0%

SMILES: CC(=O)Nc1ccc2c(c1)C(=S)N(C)CC(CCN(C)C)O2 (stereo not drawn)
- survival at 3 mg/kg (Cavia porcellus [4]): 100%
- survival at 0.3 mg/kg (Cavia porcellus [6]): 0%

SMILES: CN1CC(CCN2CCC2)Oc2ncccc2C1=S (stereo not drawn)
- ED50 (Cavia porcellus [9]): 1 mg/kg
- Survival [7]: 100%
- ED50 (Cavia porcellus [8]): 0.04 mg/kg

SMILES: CN(C)CCC1CN(C)C(=S)c2cc([N+](=O)[O-])ccc2O1 (stereo not drawn)
- survival at 3 mg/kg (Cavia porcellus [4]): 67%
- survival at 0.3 mg/kg (Cavia porcellus [6]): 33%

SMILES: CN(C)CCC1CN(C)C(=S)c2cc3ccccc3nc2O1 (stereo not drawn)
- ED50 (Cavia porcellus [9]): 2.9 mg/kg
- survival at 0.3 mg/kg (Cavia porcellus [6]): 100%
- Survival [7]: 67%
- ED50 (Cavia porcellus [8]): 0.1 mg/kg

SMILES: CN1CC(CCN2CCC2)Oc2ccc(Cl)cc2C1=S (stereo not drawn)
- survival at 0.3 mg/kg (Cavia porcellus [6]): 100%
- Survival [7]: 40%
- ED50 (Cavia porcellus [8]): 0.12 mg/kg

SMILES: CN(C)CCC1CN(C)C(=O)c2ccccc2O1 (stereo not drawn)
- survival at 30 mg/kg (Cavia porcellus [2]): 62%

SMILES: CN1CC(CCN2CCCCC2)Oc2ncccc2C1=S (stereo not drawn)
- survival at 30 mg/kg (Cavia porcellus [2]): 100%
- Survival [3]: 0%

SMILES: CN(C)CCC1CN(Cc2ccccc2)C(=S)c2cccnc2O1 (stereo not drawn)
- survival at 3 mg/kg (Cavia porcellus [4]): 100%
- survival at 1 mg/kg (Cavia porcellus [5]): 0%

SMILES: CN(C)CCC1CN(C)C(=S)c2ccncc2O1 (stereo not drawn)
- survival at 0.3 mg/kg (Cavia porcellus [6]): 0%
- survival at 1 mg/kg (Cavia porcellus [5]): 100%

SMILES: CC(CC1CN(C)C(=O)c2cccnc2O1)N(C)C (stereo not drawn)
- survival at 30 mg/kg (Cavia porcellus [2]): 100%
- Survival [3]: 0%

SMILES: CN(C)CCC1CN(C)C(=S)c2cc(N)ccc2O1 (stereo not drawn)
- survival at 3 mg/kg (Cavia porcellus [4]): 100%
- survival at 1 mg/kg (Cavia porcellus [5]): 0%

SMILES: CN(C)CCC1CN(C)C(=S)c2cc(Br)cnc2O1 (stereo not drawn)
- ED50 (Cavia porcellus [9]): 2 mg/kg
- Survival [7]: 100%
- ED50 (Cavia porcellus [8]): 0.05 mg/kg

SMILES: CN(C)CC1CN(C)C(=O)c2cccnc2O1 (stereo not drawn)
- survival at 30 mg/kg (Cavia porcellus [2]): 0%

SMILES: CC(CN(C)C)C1CN(C)C(=O)c2cccnc2O1 (stereo not drawn)
- survival at 30 mg/kg (Cavia porcellus [2]): 67%
- Survival [3]: 0%

SMILES: CN(C)CCC1CN(C)C(=O)c2cnc3cc(C(F)(F)F)ccc3c2O1 (stereo not drawn)
- survival at 30 mg/kg (Cavia porcellus [2]): 100%
- Survival [3]: 0%

SMILES: CN(C)CCOc1ncccc1C(=S)N(C)C
- survival at 30 mg/kg (Cavia porcellus [2]): 0%

SMILES: O=C1c2ccccc2OC(CCN2CCOCC2)CN1Cc1ccccc1 (stereo not drawn)
- survival at 30 mg/kg (Cavia porcellus [2]): 0%

SMILES: CN(C)CCCOc1ncccc1C(=S)N(C)C
- survival at 30 mg/kg (Cavia porcellus [2]): 0%

SMILES: CN(C)CCC1CN(C)C(=S)c2cc(C(F)(F)F)ccc2O1 (stereo not drawn)
- survival at 3 mg/kg (Cavia porcellus [4]): 33%
- survival at 30 mg/kg (Cavia porcellus [1]): 100%

SMILES: Cc1nc2c(cc1Cl)C(=S)N(C)CC(CCN(C)C)O2 (stereo not drawn)
- survival at 0.3 mg/kg (Cavia porcellus [6]): 67%
- Survival [7]: 67%

SMILES: CN(C)CCCC1CN(C)C(=S)c2cccnc2O1 (stereo not drawn)
- survival at 30 mg/kg (Cavia porcellus [2]): 100%
- Survival [3]: 33%

SMILES: CNCCC1CN(C)C(=S)c2cccnc2O1 (stereo not drawn)
- survival at 3 mg/kg (Cavia porcellus [4]): 0%
- Dose (Felis catus): >20 mg/kg
- survival at 30 mg/kg (Cavia porcellus [1]): 100%

SMILES: CN1CC(CCn2cccn2)Oc2ncccc2C1=S (stereo not drawn)
- survival at 30 mg/kg (Cavia porcellus [2]): 33%

SMILES: CN(C)CCC1CN(C)C(=O)c2c(Cl)cncc2O1 (stereo not drawn)
- survival at 30 mg/kg (Cavia porcellus [2]): 0%

SMILES: CN1CC(CCN2CCOCC2)Oc2ncccc2C1=S (stereo not drawn)
- survival at 30 mg/kg (Cavia porcellus [2]): 100%
- Survival [3]: 0%

SMILES: CN(C)CCC1CN(C)C(=S)c2cc(Br)ccc2O1 (stereo not drawn)
- survival at 3 mg/kg (Cavia porcellus [4]): 67%
- survival at 1 mg/kg (Cavia porcellus [5]): 0%
- survival at 30 mg/kg (Cavia porcellus [1]): 100%
